From ChEMBL document CHEMBL1150822, “Additional bioactive Lyso-PAF congeners from the sponge Spirastrella abata” (J Nat Prod, 2001) come the findings set out here.

What is called IC50 is the concentration that gives 50% inhibition. A high value points to lower potency.

≈ marks a conversion by molar mass, not a printed value. Calls of active or inactive are those of the source. No cut-off for these calls is given here. A value given as a limit tells only on which side of the number the result lay.

The test system of one test is XF498. Description: Cytotoxicity against human XF498 cells after 48 hrs by SRB assay. Type of test: functional. Particulars: XF498, 48 h, read-out: ED50 (the source's name). In short, it runs like this:
(§1)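 Rapidly growing cells were harvested and seeded at (1-2) × 10^4 cells/well, then preincubated for 24 h. Compounds dissolved in culture medium were added in triplicate, and cells were incubated for 48 h at 37 °C under 5% CO2. Cells were fixed with cold TCA and stained with 0.4% SRB in 1% acetic acid. Bound dye was solubilized in 10 mM unbuffered Tris base and absorbance read at 520 nm.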
For orientation: Sulforhodamine B stains cellular protein and so reports cell mass.

The next test has as its system Chang. Description: (§2) Inhibition of cholesterol biosynthesis in human Chang cells. Type of test: functional, cell-based.
Another test has as its system A549. As to the kind of experiment: Cytotoxicity against human A549 cells after 48 hrs by SRB assay. Particulars: A549, 48 h, read-out: ED50 (the source's name). Type of test: functional. A digest of the protocol:
as §1

The subject of a further test is SK-MEL-2 (Homo sapiens). Description: Cytotoxicity against human SK-MEL-2 cells after 48 hrs by SRB assay. To be noted: SK-MEL-2, 48 h, read-out: ED50 (the source's name).
The test system of a further test is SK-OV-3. As to the kind of experiment: Cytotoxicity against human SKOV3 cells after 48 hrs by SRB assay. It is filed as functional. Particulars: SK-OV-3, 48 h, read-out: ED50 (the source's name). In short, it runs like this:
as §1

The next test relates to HCT-15. Description: Cytotoxicity against human HCT15 cells after 48 hrs by SRB assay. Type of test: functional. Particulars: HCT-15, 48 h, read-out: ED50 (the source's name). A digest of the protocol: as §1
The nature of test [1]: as §2. It is filed as functional, cell-based.

Consider `CCCCCCCCCCCCCCCCOC[C@@H](O)COP(=O)([O-])OCC[N+](C)(C)C`, for which the EC50 is 4.9 µg/mL (≈ 10.2 µM) in the test on XF498; 5.5 µg/mL (≈ 11.4 µM) in the test with A549; 5.4 µg/mL (≈ 11.2 µM) in the test with SK-MEL-2 (Homo sapiens); 4.9 µg/mL (≈ 10.2 µM) in the test on SK-OV-3; 5.4 µg/mL (≈ 11.2 µM) with HCT-15. The result in the test with Chang was inactive.

Take `CCCCCCCCCCC/C=C\CCCOC[C@H](O)COP(=O)([O-])OCC[N+](C)(C)C`: the EC50 in the test with XF498, in the test on A549, with SK-MEL-2 (Homo sapiens), in the test with SK-OV-3 and in the test on HCT-15 was greater than 30 µg/mL each time. For the same compound, the IC50 in test [1] worked out at 118 µg/mL (≈ 246 µM).

For the compound `CCCCCCCCCCCC/C=C\CCOC[C@H](O)COP(=O)([O-])OCC[N+](C)(C)C`, the EC50 in the test with XF498, in the test with A549, in the test on SK-MEL-2 (Homo sapiens), in the test with SK-OV-3 and in the test with HCT-15 was greater than 30 µg/mL in each case. The IC50 in test [1] was found to be 102 µg/mL (≈ 213 µM).

Turning to `COc1cccc2c1C(=O)c1c(O)c3c(c(O)c1C2=O)C[C@@](O)(C(=O)CO)C[C@@H]3O[C@H]1C[C@H](N)[C@H](O)[C@H](C)O1` [DOXORUBICIN], the EC50 in the test on XF498 was 0.08 µg/mL (≈ 0.147 µM); with A549 it was 0.02 µg/mL (≈ 0.0368 µM); in the test on SK-MEL-2 (Homo sapiens), 0.02 µg/mL (≈ 0.0368 µM); with SK-OV-3, 0.11 µg/mL (≈ 0.202 µM); with HCT-15, 0.04 µg/mL (≈ 0.0736 µM).

Take `CCCCCCCCCCC/C=C\CC(COC[C@H](O)COP(=O)([O-])OCC[N+](C)(C)C)OC` (some centres undefined): the EC50 in the test with XF498 amounted to 4 µg/mL (≈ 7.85 µM); with A549 it was 6.3 µg/mL (≈ 12.4 µM); in the test on SK-MEL-2 (Homo sapiens) it was 3.8 µg/mL (≈ 7.46 µM); in the test with SK-OV-3, 5.9 µg/mL (≈ 11.6 µM); with HCT-15, 3.7 µg/mL (≈ 7.26 µM).

With `CCCCCCCCCCCCCCC(COC[C@H](O)COP(=O)([O-])OCC[N+](C)(C)C)OC` (some centres undefined), the EC50 came to 4.5 µg/mL (≈ 8.79 µM) in the test with XF498; 5.8 µg/mL (≈ 11.3 µM) in the test on A549; 5.2 µg/mL (≈ 10.2 µM) with SK-MEL-2 (Homo sapiens); 5.7 µg/mL (≈ 11.1 µM) in the test with SK-OV-3; 5 µg/mL (≈ 9.77 µM) in the test on HCT-15. Further, the outcome in the test with Chang was inactive.
